The values that follow come from ChEMBL document CHEMBL3877243, “Synthesis and biological evaluation of novel pentacyclic triterpene α-cyclodextrin conjugates as HCV entry inhibitors” (Eur J Med Chem, 2016).

The test system of data set [1] is Hepatitis C virus. As to the kind of experiment: Antiviral activity against HCV pseudoparticle harboring HCV envelope protein E1 and E2 and HIV proviral DNA assessed as inhibition of pseudoparticle entry into human Huh7 cells at 5 uM measured after 3 days by luciferase reporter gene assay relative to control. As to conditions: Huh-7, 72 h. The data set is classed as functional, Hepacivirus hominis. The method in brief:
(§1)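 Huh-7 cells (5 × 10³/well) seeded 24 h, then infected with HCVpp or VSVGpp (HIV pNL4-3 luciferase backbone with HCV E1E2 or VSV G, made in 293T cells) with compound in 1% DMSO at 37 °C. Luciferase read 3 days post-infection. % inhibition = 100 − background-subtracted signal as % of DMSO wells. Duplicates, ≥3 repeats.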

Data set [2] has as its system Vesicular stomatitis virus. As to the kind of experiment: Antiviral activity against VSV pseudoparticle harboring VSV G protein and HIV proviral DNA assessed as inhibition of pseudoparticle entry into human Huh7 cells measured after 3 days by luciferase reporter gene assay. It is filed as functional, cell-based. As to conditions: Huh-7. The method in brief: as §1
The nature of data set [3]: Cytotoxicity against MDCK cells measured after 48 hrs by alamar blue assay. It is filed as toxicity, cell-based, Canis lupus familiaris. As to conditions: dog. The method in brief: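 MDCK cells were seeded at 1 × 10⁴ per well and allowed to adhere for 16 h at 37 °C in 5% CO₂. Compounds were added at 0.1, 1, 10 and 100, in triplicate, against 1% DMSO controls, for 48 h. AlamarBlue was then added for 2 h and fluorescence read (ex 530, em 590 nm). Percent viability gave CC50.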
A general note: The colour change of resazurin is a common sign of viable cells or microbes.

Data set [4] can be described thus: Selectivity index, ratio of CC50 for MDCK cells to IC50 for HCV pseudoparticle expressing envelope protein E1 and E2 to. The data set is classed as functional. A digest of the protocol: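 SI = MDCK CC50 / HCVpp IC50. The IC50 came from HIV pNL4-3 luciferase pseudoparticles carrying HCV E1E2, made in 293T cells. Huh-7 cells (5 × 10³ per well, seeded 24 h earlier) were infected with compound present at 37 °C, and luciferase was read 3 days later. Inhibition was normalised to DMSO wells minus uninfected background. IC50 values are means of at least three independent determinations.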

Data set [5] relates to Hepatitis C virus. Description: Antiviral activity against HCV pseudoparticle harboring HCV envelope protein E1 and E2 and HIV proviral DNA assessed as inhibition of pseudoparticle entry into human Huh7 cells measured after 3 days by luciferase reporter gene assay. It is filed as functional, cell-based, Hepacivirus hominis. As to conditions: Huh-7, 72 h. A digest of the protocol: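 Huh-7 cells infected with HCVpp with compound at six concentrations spanning the nanomolar range upward, 37 °C. Luciferase read 3 days post-infection, normalised to DMSO-only wells minus uninfected background. Each concentration in triplicate. IC50 is the mean of at least three independent determinations.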

Data set [6] has as its system Hepatitis C virus. Description: Antiviral activity against HCV pseudoparticle harboring HCV envelope protein E1, E2 and HIV proviral DNA infected in HuH7 cells assessed as reduction in viral infection at 10 uM preincubated cells with test compound for 3 hrs followed by viral infection measured after 72 hrs by luciferase reporter gene assay. As to conditions: Huh-7. The data set is classed as functional, Hepacivirus hominis. The method in brief:
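Pre-treatment format: Huh-7 cells incubated 3 h at 37 °C with compound in DMEM/10% FBS, then washed to remove unbound compound. Cells were then infected with HCVpp at 37 °C for 72 h. Luciferase readout, normalised to 0.5% DMSO (final).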

Data set [7] has as its system Hepatitis C virus. As to the kind of experiment: Antiviral activity against HCV pseudoparticle harboring HCV envelope protein E1, E2 and HIV proviral DNA infected in HuH7 cells assessed as reduction in viral infection at 10 uM incubated with virus and compound for 3 hrs by luciferase reporter gene assay. The data set is classed as functional, Hepacivirus hominis. As to conditions: Huh-7, 3 h. A digest of the protocol:
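Pre-binding format: Huh-7 cells incubated with compound plus HCVpp at 4 °C for 3 h to allow virus binding. Readout is a luciferase pseudovirus-entry signal, normalised to 0.5% DMSO (final). An anti-CD81 antibody served as positive control.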
(In general: Reporter assays use an easily measured gene product as a stand-in for the process of interest.)

Data set [8] relates to Hepatitis C virus. As to the kind of experiment: Antiviral activity against HCV pseudoparticle harboring HCV envelope protein E1, E2 and HIV proviral DNA infected in HuH7 cells assessed as reduction in viral infection at 10 uM pretreated with virus for 6 hrs followed by compound addition measured after 72 hrs by luciferase reporter gene assay. It is filed as functional, Hepacivirus hominis. As to conditions: Huh-7. A digest of the protocol:
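Post-entry format: Huh-7 cells incubated with HCVpp at 37 °C for 6 h to allow entry but not reverse transcription, then washed. Compound added at 37 °C for a further 72 h. Luciferase readout, normalised to 0.5% DMSO (final).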

Data set [9] has as its system Hepatitis C virus. As to the kind of experiment: Antiviral activity against HCV pseudoparticle harboring HCV envelope protein E1, E2 and HIV proviral DNA infected in HuH7 cells assessed as reduction in viral infection at 10 uM preincubated viral particle with cells for 3 hrs followed by test compound addition measured after 72 hrs by luciferase reporter gene assay. The data set is classed as functional, Hepacivirus hominis. As to conditions: Huh-7. The method in brief:
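Post-binding format: Huh-7 cells incubated with HCVpp at 4 °C for 3 h, then washed thoroughly to remove unbound virus. Cells were then exposed to compound at 37 °C for 72 h. Luciferase readout, normalised to 0.5% DMSO (final).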

Data set [10] is described as follows: Aqueous solubility of the compound at 100 ug/ml incubated for 1 hr. As to conditions: buffer. It is filed as physicochemical.
Data set [11] in a line: Aqueous solubility of the compound by HPLC method. It is filed as physicochemical. As to conditions: buffer.
A short description of data set [12]: Aqueous solubility of the compound at room temperature measured per 100 ml of solution. It is filed as physicochemical. As to conditions: buffer.

Each structure is given as a SMILES string. ≈ marks a conversion by molar mass, not a printed value. Calls of active or inactive are those of the source. The calls are words filed in the database; no cut-off is given here.

The term inhibition denotes the share of the control response that was lost under treatment. Regarding `C=C(C)[C@@H]1CC[C@]2(C(=O)NCc3cn(C[C@H]4O[C@@H]5O[C@H]6[C@H](OC(C)=O)[C@@H](OC(C)=O)[C@@H](O[C@H]7[C@H](OC(C)=O)[C@@H](OC(C)=O)[C@@H](O[C@H]8[C@H](OC(C)=O)[C@@H](OC(C)=O)[C@@H](O[C@H]9[C@H](OC(C)=O)[C@@H](OC(C)=O)[C@@H](O[C@H]%10[C@H](OC(C)=O)[C@@H](OC(C)=O)[C@@H](O[C@H]4[C@H](OC(C)=O)[C@H]5OC(C)=O)O[C@@H]%10COC(C)=O)O[C@@H]9COC(C)=O)O[C@@H]8COC(C)=O)O[C@@H]7COC(C)=O)O[C@@H]6COC(C)=O)nn3)CC[C@]3(C)[C@H](CC[C@@H]4[C@@]5(C)CC[C@H](O)C(C)(C)[C@@H]5CC[C@]43C)[C@@H]12`, the inhibition at 5 µM in the data set with Hepatitis C virus [1] came out at 60%. Besides, the inhibition entry in data set [2] was “Active”.

By CC50 is commonly meant the concentration at which the toxic effect on the cells reaches its halfway point. The term IC50 denotes the concentration needed to halve the response being measured. In data set [3], `CC1(C)CC[C@]2(C(=O)NCc3cn(C[C@H]4O[C@@H]5O[C@H]6[C@H](O)[C@@H](O)[C@@H](O[C@H]7[C@H](O)[C@@H](O)[C@@H](O[C@H]8[C@H](O)[C@@H](O)[C@@H](O[C@H]9[C@H](O)[C@@H](O)[C@@H](O[C@H]%10[C@H](O)[C@@H](O)[C@@H](O[C@H]4[C@H](O)[C@H]5O)O[C@@H]%10CO)O[C@@H]9CO)O[C@@H]8CO)O[C@@H]7CO)O[C@@H]6CO)nn3)[C@H](O)C[C@]3(C)C(=CC[C@@H]4[C@@]5(C)CC[C@H](O)C(C)(C)[C@@H]5CC[C@]43C)[C@H]2C1` yielded a CC50 at 48 h above 100 µM. The “Ratio CC50/IC50” value in [4] is on record as above 400. The inhibition at 5 µM with Hepatitis C virus [1] was 95%. Moreover, in the data set with Hepatitis C virus [5], the IC50 was 0.25 µM. The inhibition at 10 µM was 10 to 30% with Hepatitis C virus [6], 10 to 30% with Hepatitis C virus [7], 10 to 30% in the data set on Hepatitis C virus [8] and above 90% with Hepatitis C virus [9].

As to `C=C(C)[C@@H]1CC[C@]2(C(=O)O)CC[C@]3(C)[C@H](CC[C@@H]4[C@@]5(C)CC[C@H](O)C(C)(C)[C@@H]5CC[C@]43C)[C@@H]12` [BETULINIC ACID], the solubility at 1 h in data set [10] came to 0.02 µg/mL (≈ 0.0438 µM).

As for `CC1(C)CC[C@]2(C(=O)O)[C@H](O)C[C@]3(C)C(=CC[C@@H]4[C@@]5(C)CC[C@H](O)C(C)(C)[C@@H]5CC[C@]43C)[C@@H]2C1`, it took 15.4 µM to reach half-maximal cytotoxicity in data set [3] (CC50 at 48 h). Besides, the “Ratio CC50/IC50” value in data set [4] is 11.

Take `CC1(C)CC[C@]2(C(=O)O)CC[C@]3(C)C(=CC[C@@H]4[C@@]5(C)CC[C@H](O)C(C)(C)[C@@H]5CC[C@]43C)[C@@H]2C1` [OLEANOLIC_ACID]: the solubility in [11] is 0.05 µg/mL (≈ 0.109 µM).

With `C=C(C)[C@@H]1CC[C@]2(C(=O)NCc3cn(C[C@H]4O[C@@H]5O[C@H]6[C@H](O)[C@@H](O)[C@@H](O[C@H]7[C@H](O)[C@@H](O)[C@@H](O[C@H]8[C@H](O)[C@@H](O)[C@@H](O[C@H]9[C@H](O)[C@@H](O)[C@@H](O[C@H]%10[C@H](O)[C@@H](O)[C@@H](O[C@H]4[C@H](O)[C@H]5O)O[C@@H]%10CO)O[C@@H]9CO)O[C@@H]8CO)O[C@@H]7CO)O[C@@H]6CO)nn3)CC[C@]3(C)[C@H](CC[C@@H]4[C@@]5(C)CC[C@H](O)C(C)(C)[C@@H]5CC[C@]43C)[C@@H]12`, the inhibition at 5 µM in the data set on Hepatitis C virus [1] turned out to be 60%. Moreover, the inhibition entry in data set [2] is “Active”.

In the case of `OC[C@H]1O[C@@H]2O[C@H]3[C@H](O)[C@@H](O)[C@@H](O[C@H]4[C@H](O)[C@@H](O)[C@@H](O[C@H]5[C@H](O)[C@@H](O)[C@@H](O[C@H]6[C@H](O)[C@@H](O)[C@@H](O[C@H]7[C@H](O)[C@@H](O)[C@@H](O[C@H]1[C@H](O)[C@H]2O)O[C@@H]7CO)O[C@@H]6CO)O[C@@H]5CO)O[C@@H]4CO)O[C@@H]3CO` [ALFADEX], the solubility in [12] was found to be 14.5 g.

For `CC(=O)OC[C@H]1O[C@@H]2O[C@H]3[C@H](OC(C)=O)[C@@H](OC(C)=O)[C@@H](O[C@H]4[C@H](OC(C)=O)[C@@H](OC(C)=O)[C@@H](O[C@H]5[C@H](OC(C)=O)[C@@H](OC(C)=O)[C@@H](O[C@H]6[C@H](OC(C)=O)[C@@H](OC(C)=O)[C@@H](O[C@H]7[C@H](OC(C)=O)[C@@H](OC(C)=O)[C@@H](O[C@H]1[C@H](OC(C)=O)[C@H]2OC(C)=O)O[C@@H]7COC(C)=O)O[C@@H]6COC(C)=O)O[C@@H]5Cn1cc(CNC(=O)[C@]25CCC(C)(C)C[C@@H]2C2=CC[C@@H]6[C@@]7(C)CC[C@H](O)C(C)(C)[C@@H]7CC[C@@]6(C)[C@]2(C)C[C@H]5O)nn1)O[C@@H]4COC(C)=O)O[C@@H]3COC(C)=O`, in [3], the CC50 at 48 h was above 100 µM. Also, the “Ratio CC50/IC50” value in data set [4] was above 85. Also, in the data set on Hepatitis C virus [1], the inhibition at 5 µM came out at 80%. Also, the IC50 with Hepatitis C virus [5] turned out to be 1.18 µM. Besides, the inhibition at 10 µM in the data set with Hepatitis C virus [6] was 10 to 30%; in the data set on Hepatitis C virus [7] it was 10 to 30%; with Hepatitis C virus [8], 10 to 30%; in the data set on Hepatitis C virus [9], above 90%.
